Measurements from ChEMBL document CHEMBL5236549, “Discovery of 2-Sulfinyl-Diazabicyclooctane Derivatives, Potential Oral β-Lactamase Inhibitors for Infections Caused by Serine β-Lactamase-Producing Enterobacterales” (J Med Chem, 2021).

Legend:
[1] = Inhibition of bacterial beta-lactamase CTX-M-15 using nitrocefin as substrate incubated for 20 mins; set-up: species or system Bacteria
[2] = Inhibition of bacterial beta-lactamase KPC-2 using nitrocefin as substrate incubated for 20 mins; set-up: species or system Bacteria
How it was run: (§1)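 Nitrocefin hydrolysis read by absorbance. Enzyme titrated to give about 0.2 absorbance change over the no-enzyme control. Enzyme added to nitrocefin (final 50 μg/mL) plus inhibitor, no preincubation, read after 20 min at 35 °C. IC50 is 50% reduction of hydrolysis. N = 1.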

[3] = Inhibition of bacterial beta-lactamase CMY-2 using nitrocefin as substrate incubated for 20 mins; set-up: species or system Bacteria; how it was run: as §1
Escherichia coli [4] = assay: Antibacterial activity against Escherichia coli ATCC SR34100 assessed as reduction in bacterial growth by measuring minimum […] concentration incubated for 16 to 24 hrs by CLSI based two-fold serial dilution method; format: functional; settings: time 16-24 hrs
How it was run: (§2)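 MPC₁ by broth microdilution: twofold serial dilutions of inhibitor in cation-adjusted Mueller Hinton broth containing ceftibuten at 1 μg/mL. Inoculum about 5 × 10⁴ cfu/well final, set from OD625. Incubation at 35 °C for 16−20 h. […] N = 1.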

Escherichia coli [5] = assay: Antibacterial activity against Escherichia coli ATCC SR09613 assessed as reduction in bacterial growth by measuring minimum […] concentration incubated for 16 to 24 hrs by CLSI based two-fold serial dilution method; format: functional; settings: time 16-24 hrs; how it was run: as §2
Klebsiella pneumoniae [6] = assay: Antibacterial activity against Klebsiella pneumoniae ATCC SR201218 assessed as reduction in bacterial growth by measuring minimum […] concentration incubated for 16 to 24 hrs by CLSI based two-fold serial dilution method; format: functional; settings: time 16-24 hrs; how it was run: as §2
Escherichia coli [7] = assay: Antibacterial activity against Escherichia coli ATCC SR34100 assessed as inhibition of bacterial growth incubated for 16 to 20 hrs by CLSI based two-fold serial dilution method
Escherichia coli [8] = assay: Antibacterial activity against Escherichia coli ATCC SR09613 assessed as inhibition of bacterial growth incubated for 16 to 20 hrs by CLSI based two-fold serial dilution method
Klebsiella pneumoniae [9] = assay: Antibacterial activity against Klebsiella pneumoniae ATCC BAA1705 assessed as inhibition of bacterial growth incubated for 16 to 20 hrs by CLSI based two-fold serial dilution method
Klebsiella pneumoniae [10] = assay: Antibacterial activity against Klebsiella pneumoniae ATCC SR201218 assessed as inhibition of bacterial growth incubated for 16 to 20 hrs by CLSI based two-fold serial dilution method
Klebsiella pneumoniae [11] = assay: Antibacterial activity against Klebsiella pneumoniae ATCC BAA1705 assessed as reduction in bacterial growth by measuring minimum potentiating concentration incubated for 16 to 20 hrs by CLSI based two-fold serial dilution method; settings: time 16-20 hrs
[12] = Inhibition of bacterial beta-lactamase OXA-48 using nitrocefin as substrate incubated for 20 mins; set-up: species or system Bacteria; how it was run: as §1
[13] = Total clearance in rat by LC-MS/MS analysis; format: ADME; settings: in vivo
[14] = Stability of the compound in phosphate buffer at pH 7.0 assessed as parent compound remaining at 40 degreeC measured after 16 hrs; format: physicochemical; settings: read-out: Stability
How it was run: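 Compound held in pH 7.0 phosphate buffer at 40 °C for 16 h; amount remaining reported as %.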

SMILES	IC50 [1] [nM]	IC50 [2] [nM]	IC50 [3] [nM]	MPC (Escherichia coli [4]) [µg/mL]	MPC (Escherichia coli [5]) [µg/mL]	MPC (Klebsiella pneumoniae [6]) [µg/mL]	MIC (Escherichia coli [7]) [µg/mL]	MIC (Escherichia coli [8]) [µg/mL]	MIC (Klebsiella pneumoniae [9]) [µg/mL]	MIC (Klebsiella pneumoniae [10]) [µg/mL]	MPC (Klebsiella pneumoniae [11]) [µg/mL]	IC50 [12] [nM]	clearance [13] [mL/min/kg]	remaining at 16 h [14] [%]
NC(=O)/C(C[S@@+]([O-])[C@@H]1CC[C@@H]2CN1C(=O)N2O[C@H](F)C(=O)[O-])=N\O.[Na+] (stereo in doubt)	70	132	143	2	0.25	32	> 32	> 32	> 32	> 32	2	–	–	–
NC(=O)C[S@@+]([O-])[C@@H]1CC[C@@H]2CN1C(=O)N2O[C@H](F)C(=O)[O-].[Na+]	50	35	57	0.25	0.125	4	32	32	32	> 32	0.063	–	–	–
Cc1nnc(C[S@@+]([O-])[C@@H]2CC[C@@H]3CN2C(=O)N3O[C@H](F)C(=O)[O-])o1.[Na+]	24	16	36	1	0.125	4	> 32	> 32	> 32	> 32	1	–	–	–
NC(=O)OCC[S@@+]([O-])[C@@H]1CC[C@@H]2CN1C(=O)N2O[C@H](F)C(=O)[O-].[Na+]	14	27	64	1	0.125	4	> 32	> 32	> 32	> 32	1	–	–	–
N#CC[S@@+]([O-])[C@@H]1CC[C@@H]2CN1C(=O)N2O[C@H](F)C(=O)[O-].[Na+]	7	39	96	0.25	0.125	2	> 32	32	> 32	> 32	<0.031	–	–	–
C[S@+]([O-])[C@@H]1CC[C@@H]2CN1C(=O)N2O[C@H](F)C(=O)[O-].[Na+]	445	443	655	0.125	0.5	2	16	32	32	> 32	0.125	32600	–	–
O=C([O-])[C@@H](F)ON1C(=O)N2C[C@H]1CC[C@H]2[S@+]([O-])C[C@@H](O)CO.[Na+]	10	56	52	1	0.125	8	> 32	> 32	> 32	> 32	0.25	–	–	–
O=C([O-])[C@@H](F)ON1C(=O)N2C[C@H]1CC[C@H]2[S@+]([O-])Cc1c[nH]cn1.[Na+]	8	78	59	1	0.125	4	32	> 32	32	> 32	1	–	–	–
C[S@@+]([O-])[C@@H]1CC[C@@H]2CN1C(=O)N2OC(F)(F)C(=O)[O-].[Na+]	5	8	26	–	–	–	–	–	–	–	–	–	289	17
O=C([O-])[C@@H](F)ON1C(=O)N2C[C@H]1CC[C@H]2[S@+]([O-])CF.[Na+]	6	90	113	0.25	0.25	2	32	32	32	> 32	0.5	–	–	–
O=C([O-])[C@@H](F)ON1C(=O)N2C[C@H]1CC[C@H]2[S@+]([O-])CCO.[Na+]	16	36	57	0.5	0.125	2	> 32	> 32	–	> 32	1	–	–	–
NCC[S@@+]([O-])[C@@H]1CC[C@@H]2CN1C(=O)N2O[C@H](F)C(=O)O.O=C(O)C(F)(F)F	159	69	431	0.125	0.5	4	> 32	> 32	> 32	> 32	<0.031	–	–	–
Nc1ncc(C[S@@+]([O-])[C@@H]2CC[C@@H]3CN2C(=O)N3O[C@H](F)C(=O)[O-])s1.[Na+]	10	88	41	1	0.5	4	> 32	> 32	> 32	> 32	0.25	981	–	–
O=C([O-])[C@@H](F)ON1C(=O)N2C[C@H]1CC[C@H]2[S@+]([O-])CCCO.[Na+]	10	38	39	1	0.063	2	> 32	> 32	> 32	> 32	0.5	–	–	–
CC(=O)NCC[S@@+]([O-])[C@@H]1CC[C@@H]2CN1C(=O)N2O[C@H](F)C(=O)[O-].[Na+]	101	7	101	0.5	0.063	8	> 32	> 32	> 32	–	0.25	–	–	–
